In ChEMBL document CHEMBL4819119, “Design and evaluation of 1,2,3-dithiazoles and fused 1,2,4-dithiazines as anti-cancer agents” (Bioorg Med Chem Lett, 2021):
Values after ≈ are worked out from the molar mass of the structure shown.

Experiments:
[1] = Cytotoxicity against human WS1 cells assessed as reduction in cell viability incubated for 72 hrs by alamar blue assay; type: cell-based; conditions: WS1, 72 h
Outline: (§1)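 Cells seeded in 384-well plates and dosed 24 h after plating, in quadruplicate. Viability was read by alamarBlue fluorescence at 72 h. IC50 came from nonlinear regression as the mean of 4 replicates. Growth media carried 10% FBS and 1% pen/strep: UCH1/UCH2 in 4:1 IMDM:RPMI-1640 in gel-coated flasks; A431, PANC1 and WS1 in DMEM; DU145 and MCF7 in MEM; 5637 in RPMI-1640.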

DU-145 = assay: Cytotoxicity against human DU-145 cells assessed as reduction in cell viability incubated for 72 hrs by alamar blue assay; type: functional, cell-based; conditions: DU-145, 72 h; outline: as §1
MCF7 = assay: Cytotoxicity against human MCF7 cells assessed as reduction in cell viability incubated for 72 hrs by alamar blue assay; type: functional, cell-based; conditions: MCF7, 72 h; outline: as §1
5637 = assay: Cytotoxicity against human 5637 cells assessed as reduction in cell viability incubated for 72 hrs by alamar blue assay; type: functional, cell-based; conditions: Homo sapiens, 5637, 72 h; outline: as §1
[2] = Cytotoxicity against human UCH2 cells assessed as reduction in cell viability incubated for 72 hrs by alamar blue assay; type: functional, cell-based; conditions: UCH2, 72 h; outline: as §1
A-431 = assay: Cytotoxicity against human A-431 cells assessed as reduction in cell viability incubated for 72 hrs by alamar blue assay; type: functional, cell-based; conditions: A-431, 72 h; outline: as §1
[3] = Cytotoxicity against human UCH1 cells assessed as reduction in cell viability incubated for 72 hrs by alamar blue assay; type: functional, cell-based; conditions: UCH1, 72 h; outline: as §1
PANC-1 = assay: Cytotoxicity against human PANC1 cells assessed as reduction in cell viability incubated for 72 hrs by alamar blue assay; type: functional, cell-based; conditions: PANC-1, 72 h; outline: as §1
[4] = molecular target: T1, Neutral amino acid transporter B(0) (Homo sapiens, UniProt Q15758); assay: Inhibition of ASCT2 (unknown origin)
T1 sequence (Q15758 whole entry): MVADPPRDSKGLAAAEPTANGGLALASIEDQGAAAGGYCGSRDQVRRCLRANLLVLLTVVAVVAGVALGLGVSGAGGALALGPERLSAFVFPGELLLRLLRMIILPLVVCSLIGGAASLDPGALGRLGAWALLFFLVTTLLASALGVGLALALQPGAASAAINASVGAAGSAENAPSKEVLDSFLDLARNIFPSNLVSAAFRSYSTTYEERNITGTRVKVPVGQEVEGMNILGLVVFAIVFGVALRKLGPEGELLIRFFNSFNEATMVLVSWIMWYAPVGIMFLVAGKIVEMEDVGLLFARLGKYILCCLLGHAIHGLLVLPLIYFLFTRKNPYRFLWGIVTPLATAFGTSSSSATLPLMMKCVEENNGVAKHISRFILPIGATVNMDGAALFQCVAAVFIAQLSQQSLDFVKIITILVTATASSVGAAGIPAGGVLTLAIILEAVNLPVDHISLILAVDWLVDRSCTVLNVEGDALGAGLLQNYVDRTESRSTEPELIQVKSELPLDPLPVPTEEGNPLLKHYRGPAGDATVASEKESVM

[5] = tested on: Feline immunodeficiency virus; assay: Antiviral activity against Feline immunodeficiency virus; type: functional, organism-based
Listeria monocytogenes = assay: Antibacterial activity against Listeria monocytogenes; type: functional
Staphylococcus aureus = assay: Antibacterial activity against Staphylococcus aureus; type: functional
Enterococcus faecalis = assay: Antibacterial activity against Enterococcus faecalis; type: functional

SMILES | IC50 [1] [µM] | IC50 (DU-145) [µM] | IC50 (MCF7) [µM] | IC50 5637 [µM] | IC50 [2] [µM] | IC50 (A-431) [µM] | IC50 [3] [µM] | IC50 (PANC-1) [µM] | IC50 [4] [µM] | EC50 [5] [µM] | MIC (Listeria monocytogenes) [µg/mL] | MIC (Staphylococcus aureus) [µg/mL] | MIC (Enterococcus faecalis) [µg/mL]
Cc1cc(/N=c2\ssnc2Cl)n(Cc2ccccc2)n1 | 15 | 10 | 18 | 2.1 | 30 | 27 | 33 | 26 | – | – | – | – | –
CC.FC(F)(F)Oc1ccc(/N=c2\ssnc2Cl)cc1Cl | > 100 | 32 | 88 | 33 | 43 | > 100 | > 100 | > 100 | 8.1 | – | – | – | –
O=C1c2ccccc2C(=O)N1CCN1CCN(c2nssc2=S)CC1 | > 100 | 23 | 51 | 25 | > 100 | > 100 | 46 | 73 | – | – | – | – | –
O=C(OCCN1CCN(c2nss/c2=N\c2ccccc2)CC1)c1ccccc1 | 38 | 30 | 17 | 13 | 34 | 36 | 23 | 60 | – | – | – | – | –
c1ccc(/N=c2\ssnc2N2CCN(CCNc3ccccc3)CC2)cc1 | 55 | 55 | 10 | 18 | 21 | 87 | 25 | 67 | – | – | – | – | –
CCOC(=O)c1c2n[se]sc-2c(Cl)c1Cl | – | – | – | – | – | – | – | – | – | 0.082 | – | – | –
Cc1cc(/N=c2\ssnc2Cl)n[nH]1 | 40 | 14 | 18 | 20 | 18 | 69 | 33 | 27 | – | – | – | – | –
CSc1ccc(/N=c2\ssnc2Cl)cc1 | 66 | 14 | 36 | 34 | 37 | 51 | 38 | 86 | – | – | – | – | –
N#Cc1c(Br)cccc1/N=c1\ssnc1Cl | > 100 | 42 | 28 | 14 | 65 | > 100 | 39 | 13 | – | – | – | – | –
Clc1nss/c1=N\c1ccccc1 | – | – | – | – | – | – | – | – | – | – | 16 (≈ 70 µM) | 16 (≈ 70 µM) | 16 (≈ 70 µM)
Cc1cc(OC(F)(F)F)ccc1/N=c1\ssnc1Cl | > 100 | 18 | 43 | 47 | 87 | > 100 | 57 | 76 | – | – | – | – | –
Clc1nss/c1=N\c1cc(-c2ccccc2)nn1Cc1ccccc1 | > 100 | 14 | 30 | 16 | 52 | > 100 | 30 | 18 | – | – | – | – | –
N#Cc1cc(Br)ccc1/N=c1\ssnc1N1CCN(CCCl)CC1 | > 100 | 15 | 4.1 | 8 | 23 | > 100 | 32 | 18 | – | – | – | – | –
N#CC1=Nc2c(c(-c3ccccc3)nn2Cc2ccccc2)SS1 | 51 | 32 | 54 | 8.7 | > 100 | 54 | > 100 | > 100 | – | – | – | – | –
CN(CCN1CCN(c2nssc2=O)CC1)c1ccccc1 | 20 | 4.4 | 2.2 | 12 | 17 | 17 | 12 | 21 | – | – | – | – | –
Clc1nss/c1=N\c1ccc(Oc2ccccc2)cc1 | > 100 | > 100 | 35 | 35 | 33 | > 100 | 30 | 55 | – | – | – | – | –
N#CC1=Nc2c(c(-c3ccccc3)nn2-c2ccccc2)SS1 | > 100 | 16 | 36 | 14 | 68 | 72 | 55 | 75 | – | – | – | – | –
O=S(=O)(Nc1ncccn1)c1ccc(/N=c2\ssnc2Cl)cc1 | > 100 | 29 | 3 | 39 | 19 | > 100 | 34 | 37 | – | – | – | – | –
